In the library only some 2.7% were active in any assay of this set; here they are far more common.
HNF4A DNA FP: change in binding of human HNF4A to DNA, primary screen, biochemical, fluorescence polarization, FITC-DNA | 360,000 tested, 0.3% active | activity change, % at 10 µM | 1 h | Hepatocyte nuclear factor 4-alpha (Homo sapiens), P41235; in the data active means activity change above about 30%, passing the limit was not always enough
Rpn11 block: Rpn11 (PSMD14) deubiquitinase inhibitors, primary screen, biochemical, fluorescence polarization, uHTS; 26S proteasome non-ATPase regulatory subunit 14 (Homo sapiens), O00487; human 26S proteasome, Ub4-pepOG fluorescence polarization; 20S core pre-blocked with epoxomicin; inhibition, % at 20 µM; 360,000 tested, 0.59% active; AID 588493, 2011;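 active means inhibition at 20 µM, scaled to each plate's controls, above about 33%, limit read from the data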
Target sequence (O00487 whole entry, looked up): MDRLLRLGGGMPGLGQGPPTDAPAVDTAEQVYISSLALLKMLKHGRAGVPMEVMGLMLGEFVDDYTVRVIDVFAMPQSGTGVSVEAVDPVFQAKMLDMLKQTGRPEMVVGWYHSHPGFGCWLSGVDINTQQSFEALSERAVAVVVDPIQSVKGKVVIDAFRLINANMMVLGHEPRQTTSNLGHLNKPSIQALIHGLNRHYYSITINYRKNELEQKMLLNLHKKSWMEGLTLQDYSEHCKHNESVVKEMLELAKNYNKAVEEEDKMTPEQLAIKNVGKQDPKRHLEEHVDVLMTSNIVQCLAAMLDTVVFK
TPT1 inh: Candida albicans TPT1 enzyme inhibitors, primary screen, biochemical, fluorescence polarization. tRNA 2'-phosphotransferase TPT1 (Candida albicans SC5314). recombinant caTPT1, FP RNA substrate dephosphorylation. inhibition, % at 5 µM. 300,000 tested, 0.81% active. AID 1962, 2009;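 active means inhibition above the mean of all tested compounds plus 3 SD, set per screening campaign, cut at about 24% in these data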;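 further: plate controls were DMSO alone for no effect and ferristatin control at 100 nM for full effect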
PP1 inh: PP1-alpha phosphatase inhibitors, primary screen, counter-screen for PP5 inhibitor project, biochemical, fluorescence, OMFP substrate, single point; Serine/threonine-protein phosphatase PP1-alpha catalytic subunit (Homo sapiens), P62136; purified PP1alpha; inhibition, % at 6.7 µM; 320,000 tested, 0.9% active;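 active means inhibition above the mean inhibition of all tested compounds plus 3 SD, computed separately for each screening campaign, cut at about 15% in these data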
CSN inh: inhibitors of CSN-mediated cullin deneddylation, primary screen, biochemical, fluorescence polarization, uHTS; inhibition, % at 12.5 µM; Purified CSN, SCF-Nedd8-OG deneddylation; AID 651999, 2013; 360,000 tested, 0.38% active; COP9 signalosome complex subunit 5 (Homo sapiens), Q92905;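 active means pattern-corrected inhibition above about 35%, with an unprinted fluorescence ratio check between 0.5 and 1.5, limit read from the data, passing the limit was not always enough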;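 further: 0% = enzyme with substrate and 100% = substrate without enzyme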
Target sequence (Q92905 whole entry, looked up, one chain of several): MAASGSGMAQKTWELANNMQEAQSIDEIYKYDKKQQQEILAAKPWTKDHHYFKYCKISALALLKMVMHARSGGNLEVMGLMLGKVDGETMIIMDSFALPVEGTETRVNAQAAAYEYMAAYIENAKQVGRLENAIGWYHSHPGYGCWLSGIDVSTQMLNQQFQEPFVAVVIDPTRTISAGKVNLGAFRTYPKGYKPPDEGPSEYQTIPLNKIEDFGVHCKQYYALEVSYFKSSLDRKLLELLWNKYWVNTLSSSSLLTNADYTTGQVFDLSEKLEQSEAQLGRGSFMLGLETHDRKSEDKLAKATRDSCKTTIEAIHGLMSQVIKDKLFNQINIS
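test system = HEK293T-derived human Csn5 enzyme | amount = 0.24 nM Csn5 enzyme, final concentration | medium = Tris/NaCl/DTT buffer, pH 7.5 | schedule = 90 min reaction at room temperature | signal = FP | evaluation = inhibition of Csn5 cleavage, % | compound dosing = single dose of 12.5 µM compound with 0.25% DMSO | probe or stimulus = 10 nM SCFSkp2-Nedd8OG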
NadD block: inhibitors of S. aureus NadD, primary screen, biochemical, colorimetric, uHTS. Nicotinate-nucleotide adenylyltransferase NadD (Staphylococcus aureus N315). purified NadD enzyme, colorimetric absorbance read-out. inhibition, % at 20 µM. 360,000 tested, 0.78% active. AID 602399, 2012; in the data active means inhibition above about 26%
caTPT1 confirm: Candida albicans TPT1 inhibitors, confirmation, biochemical, fluorescence polarization, triplicate; AID 2149, 2009; inhibition, % at 5 µM; recombinant caTPT1, RNase T1 coupled; 2,400 tested, 74% active; shares compounds with TPT1 inh;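 active means inhibition above the primary screen limit, the mean inhibition of all tested compounds plus 3 SD, cut at about 25% in these data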
RNase T1 counter: RNase T1 inhibitors, counter-screen for TPT1 inhibitor project, biochemical, fluorescence polarization | shares compounds with TPT1 inh | RNase T1 cleavage, 1536-well | inhibition, % at 5 µM | 2,400 tested, 83% active;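 active means inhibition above the solvent-only control well mean plus 3 SD, limit set per screening run, cut at about 23% in these data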;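 further: plate controls were DMSO wells with enzyme for no effect and wells without RNase T1 for full effect; inhibitors block cleavage so intact labeled substrate keeps polarization high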
The depositor's hits bear a star; · = no result given; + = active, no number.

SMILES | HNF4A DNA FP | Rpn11 block | TPT1 inh | PP1 inh | CSN inh | NadD block | caTPT1 confirm | RNase T1 counter
CCN(CC)C(=O)c1ccccc1NC(=O)c1cccc(S(=O)(=O)N(CC)CC)c1 | 0.9 | -9.3 | 2.4 | -1.8 | -2.1 | -2.6 | · | ·
N#CC(C#N)=C/C(C#N)=C(/N)N1CCN(c2ccc(Cl)cc2)CC1 | 0.9 | 14.3 | 55.8* | 2.0 | 4.1 | 5.5 | 14.7 | 20.6
COc1ccc2c(c1)c(/C=C/c1cc[n+](C)cc1)cn2C | 127.2 | · | 72.2* | 4.4 | 73.9* | 15.1 | 87.7* | 90.7*
O=C(c1cnc(Cc2c[nH]c3ccccc23)c(I)c1)N1CCCCC1 | -0.8 | 6.3 | · | · | 1.9 | -2.2 | · | ·
Cn1cc(C2=C(c3ccc(Cl)cc3Cl)C(=O)NC2=O)c2ccccc21 | 72.3 | · | 81.2* | 6.7 | -74.0 | 10.3 | 92.3* | 94.7*
N#CC1=C(N)SC(N)=C(C#N)C1c1cccc(O)c1 | 91.1 | · | 99.7* | -1.0 | 117.8 | -1.1 | 107.8* | 111.7*
CN1/C(=C\C=C2/SC(=S)NC2=O)C(C)(C)c2ccccc21 | -3.9 | · | 105.6* | 1.6 | -101.1 | 5.2 | 111.0* | 105.7*
COc1ccc(C(=O)Nc2nnc(CC(=O)N/N=C/c3ccc(O)cc3O)s2)cc1 | -13.4 | 6.7 | 52.9* | 14.8 | 32.5 | 33.8* | 81.3* | 82.5*
CCN(CC)c1ccc2cc(C(=O)NNC(=O)c3ccc(S(=O)(=O)N4CCCCC4)cc3)c(=O)oc2c1 | 14.1 | · | 48.9* | -3.0 | 16.7 | 24.9 | 76.9* | 85.9*
O=C(NNC(=O)c1cccnc1SCc1cccc([N+](=O)[O-])c1)c1ccc(F)cc1 | 2.0 | -1.8 | 0.5 | -1.1 | -1.3 | -2.1 | · | ·
C=CCn1c(C(CC(C)C)CC(C)O)n[nH]c1=S (centres undefined) | -0.9 | 5.3 | 42.5* | -2.7 | 1.2 | 6.9 | 1.7 | 4.2
O=C(C1=NN(c2ccccc2)C2C(=O)N(c3ccc(Cl)cc3)C(=O)C12)c1ccccc1 (centres undefined) | 4.9 | 4.0 | 33.2* | 12.3 | 9.2 | 11.6 | 23.4 | 35.2*
CCOC(=O)COc1ccc(S(=O)(=O)N2CCN(c3ccccc3F)CC2)cc1 | 1.1 | 1.4 | 109.2* | -2.8 | 4.7 | 0.9 | 7.0 | 10.2
Clc1ccc(C2=NN(c3ccccc3)C(c3ccco3)C2)cc1 (centres undefined) | -2.2 | -2.3 | 3.3 | 2.8 | -7.0 | 5.8 | · | ·
Cc1ccc(C2=NOC(=O)/C2=C\c2ccc(C)o2)cc1 | 0.6 | 9.6 | 40.4* | -0.9 | 11.3 | 3.2 | 9.7 | 15.0
COc1ccc(NC(=O)C2CCN(S(=O)(=O)c3ccc4c(c3)CC(C)N4C(C)=O)CC2)c(OC)c1 (centres undefined) | -3.3 | -3.0 | -3.0 | 1.1 | -1.9 | 2.3 | · | ·
Cc1cccc(OCC(=O)NNC(=O)CSc2ncc(C#N)c(N)n2)c1 | 4.5 | -5.9 | 1.1 | -2.5 | 2.7 | 3.2 | · | ·
CNC(=O)c1c(NC(=O)c2ccc(S(=O)(=O)N(C)c3ccccc3)cc2)sc2c1CCN(C(C)C)C2 | · | · | 124.8* | -6.2 | · | · | 161.4* | 148.8*
Cn1cccc1/C=C1\SC(=S)N(NC(=O)c2ccccc2Cl)C1=O | 69.5* | · | 87.2* | -1.1 | 44.1* | -0.4 | 88.3* | 105.8*
CCC(=O)NC(c1ccco1)c1cc(Cl)c2cccnc2c1O (centres undefined) | -0.7 | 27.3 | 2.4 | 5.2 | -8.1 | 25.9 | · | ·
CCOc1ccc(/C(O)=C2/C(=O)C(=O)N(CCCN3CCOCC3)C2c2ccc(C)cc2)cc1C (centres undefined) | 3.0 | 0.8 | · | · | 6.1 | 22.0 | · | ·
COc1ccc(-c2c(C#N)c(N)nc3sc(C(=O)c4ccccc4)c(N)c23)cc1 | 10.8 | 19.0 | 4.9 | -0.6 | -0.6 | 16.5 | · | ·
COc1ccc(NC(=O)CSc2nnc3n2CCCCC3)cc1S(=O)(=O)N1CCOCC1 | 2.7 | 6.0 | · | -3.7 | -0.5 | 1.5 | · | ·
CC(=O)c1ccccc1NCC(=O)Nc1ccc(C)cc1 | -3.4 | 0.5 | + | -1.1 | -1.4 | -1.9 | 17.8 | 29.0*
Cc1ccc(C(=O)C2=C(O)C(=O)N(c3ncccn3)C2c2ccc(Cl)cc2)o1 (centres undefined) | 4.6 | 9.6 | -0.2 | 12.9 | 1.3 | 7.0 | · | ·
SMILES | HNF4A DNA FP | Rpn11 block | TPT1 inh | PP1 inh | CSN inh | NadD block | caTPT1 confirm | RNase T1 counter
CCOC(=O)C1=C(C)NC(C)=C(C(=O)OCC)C1C(=O)OCC(=O)Nc1ccc(NC(C)=O)cc1 | 4.0 | -1.6 | · | · | -0.1 | -3.2 | · | ·
COc1cccc(OC)c1C(=O)Nc1ccc(S(=O)(=O)N2CCCCC2)cc1 | 5.2 | 2.0 | 0.4 | 0.8 | 4.0 | -1.4 | · | ·
COC(=O)c1cccc(Cn2c(Cl)c(/C=N/Nc3ccccc3C)sc2=O)c1 | 14.1 | 34.5 | 29.0* | 5.2 | -0.3 | 4.5 | 34.8* | 42.1*
COc1ccc2c(c1)c1ccccc1n2C | -1.4 | -6.4 | -0.2 | -0.1 | -1.4 | -7.6 | · | ·
O=C(N/N=C/c1cc(Br)c(O)c(Br)c1O)c1ccc2c(c1)OCCO2 | -1.7 | -5.5 | -0.2 | 0.9 | 3.8 | 2.7 | · | ·
CC[C@@H](C)[C@H](NC(=O)CNC(=O)Cc1c(C)c2c(cc(C)c3c(C)coc32)oc1=O)C(=O)O | 1.7 | -2.9 | 50.6* | -2.4 | 0.0 | 3.5 | 5.5 | 7.0
CCc1nnc(NS(=O)(=O)c2ccc(Nc3ccc([N+](=O)[O-])c4nonc34)cc2)s1 | 38.2* | 38.8 | 27.4* | 3.4 | 2.1 | 7.9 | 32.8* | 49.3*
Cc1ccc(N(CC(=O)NCC2CCCO2)C(=O)CCC(=O)Nc2cc(C)on2)cc1 (centres undefined) | 2.5 | 4.8 | -1.3 | -1.6 | 1.4 | -7.4 | · | ·
O=S(=O)(Nc1cc(Cl)ccc1N1CCCCC1)c1cccs1 | 12.6 | 31.3 | 48.3* | 7.1 | 7.6 | 0.6 | 27.7* | 35.1*
Cc1ccc(S(=O)(=O)c2cc3c(=O)n4ccccc4nc3n(Cc3ccco3)c2=N)cc1C | · | · | 25.0* | -3.0 | · | · | 18.4 | 20.7
C#Cc1ccc(NC(=O)C2(C)CCN2C(=O)C2(c3ccccc3)CCCC2)cc1 (centres undefined) | 1.1 | 2.0 | · | · | -4.4 | -3.5 | · | ·
CC(C)CNC(=O)[C@H](Cc1ccccc1)NC(=O)c1cccs1 | -1.8 | 1.4 | 0.5 | -4.1 | -2.9 | 1.3 | · | ·
COc1ccc(N=C2O/C(=C/c3sc(=S)n(CC4CCCO4)c3O)N=C2C#N)cc1 (centres undefined) | 31.1 | · | 45.0* | -0.7 | 11.0 | -3.2 | 51.6* | 61.1*

From PubChem BioAssay
